The values below come from ChEMBL document CHEMBL2177000, “Pharmacokinetic optimization of class-selective histone deacetylase inhibitors and identification of associated candidate predictive biomarkers of hepatocellular carcinoma tumor response” (J Med Chem, 2012).

Data set [1] in a line: Clearance in mouse liver microsomes at 1 uM incubated for 10 mins by LC-MS/MS method. In kind it is ADME, Microsome. The essentials: (§1)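 Liver microsomes (human or mouse, 0.5 mg/mL) in 100 mM potassium phosphate pH 7.4 with 1 μM compound, prewarmed 10 min at 37 °C, started with NADPH (10 mM); stopped at 0, 3, 6, 9, 15, 30 min with ice-cold methanol containing tolbutamide internal standard; LC-MS/MS. Hepatic clearance (mL/min/kg) calculated from intrinsic clearance.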
Background: Liver microsomes are vesicles of endoplasmic reticulum, rich in cytochrome P450 enzymes.

The nature of data set [2]: Clearance in human liver microsomes at 1 uM incubated for 10 mins by LC-MS/MS method. In kind it is ADME, Microsome. A digest of the protocol:
as §1

Data set [3] addresses Histone deacetylase (Homo sapiens) (UniProt Q13547+O15379+Q9UBN7+Q92769+Q9UQL6+Q8WUI4+Q9BY41+Q96DB2+P56524+Q9UKV0+Q969S8). Description: Inhibition of Class 1 histone deacetylase in human HeLa cells assessed as induction in p21 protein expression at 3 uM incubated for 16 hrs by luciferase reporter gene assay relative to HDAC inhibitor entinostat. The format is cell-based. Further details: scale not given: the % may be the effect or the level left. On the technique in general: A reporter such as luciferase makes a cellular process visible.

For the compound `Cc1ccc(NC(=O)[C@H]2CN(C)C[C@@H]2c2ccc(/C=C/C(=O)Nc3ccccc3N)cc2)cn1` (racemic), the CLhep predicted at 1 µM was 57 mL/min/kg in data set [1] and 8 mL/min/kg in data set [2]. Moreover, the Activity in data set [3] amounted to 130%.
For the compound `Nc1ccccc1NC(=O)/C=C/c1ccc([C@H]2CN(Cc3ccccc3)C[C@@H]2C(=O)Nc2ccc(Cl)cc2)cc1` (racemic), the CLhep predicted at 1 µM was 81 mL/min/kg in data set [1] and 3 mL/min/kg in data set [2]. The Activity in data set [3] was 70%.
As to `CN1C[C@H](C(=O)Nc2ccncc2)[C@@H](c2ccc(/C=C/C(=O)Nc3ccccc3N)cc2)C1` (racemic), the Activity in data set [3] was found to be 50%.
In the case of `CN1C[C@H](C(=O)Nc2cccnc2)[C@@H](c2ccc(/C=C/C(=O)Nc3ccccc3N)cc2)C1` (racemic), the CLhep predicted at 1 µM was 41 mL/min/kg in data set [1] and 10 mL/min/kg in data set [2]. Moreover, the Activity in data set [3] worked out at 80%.
As for `COc1ccc(NC(=O)[C@H]2CN(C)C[C@@H]2c2ccc(/C=C/C(=O)Nc3ccccc3N)cc2)cc1` (racemic), the figures for the CLhep predicted at 1 µM in data set [1] and in data set [2] were 54 mL/min/kg and 14 mL/min/kg, respectively. Moreover, the Activity in data set [3] was 170%.
Regarding `CN1C[C@H](C(=O)Nc2ccccc2)[C@@H](c2ccc(/C=C/C(=O)Nc3ccccc3N)cc2)C1` (racemic), the CLhep predicted at 1 µM in data set [1] is 67 mL/min/kg; in data set [2], 7 mL/min/kg. For the same compound, the Activity in data set [3] is 270%.
Take `CN1C[C@H](C(=O)Nc2ccc(F)c(Br)c2)[C@@H](c2ccc(/C=C/C(=O)Nc3ccccc3N)cc2)C1` (racemic): the CLhep predicted at 1 µM in data set [1] is 43 mL/min/kg; in data set [2] it was 15 mL/min/kg. Further, in data set [3], the Activity worked out at 200%.
Taken in the same sequence, the figures for `CC(C)NC(=O)[C@H]1CN(C)C[C@@H]1c1ccc(/C=C/C(=O)Nc2ccccc2N)cc1` (racemic) were 12 mL/min/kg, 8 mL/min/kg and 70%.
For the compound `N#CCN1C[C@H](C(=O)Nc2ccc(Cl)cc2)[C@@H](c2ccc(/C=C/C(=O)Nc3ccccc3N)cc2)C1` (racemic), the results for the CLhep predicted at 1 µM in data set [1] and in data set [2] were 51 mL/min/kg and 17 mL/min/kg, respectively. Also, in data set [3], the Activity is 190%.
On the same counts, the results for `CN1C[C@H](C(=O)Nc2ccc(C(F)(F)F)cc2)[C@@H](c2ccc(/C=C/C(=O)Nc3ccccc3N)cc2)C1` (racemic) are 23 mL/min/kg, 6 mL/min/kg and 10%.
On the same counts, the results for `CN1C[C@H](C(=O)Nc2ccc(F)cc2F)[C@@H](c2ccc(/C=C/C(=O)Nc3ccccc3N)cc2)C1` (racemic) are 27 mL/min/kg, 12 mL/min/kg and 180%.
As for `CN1C[C@H](C(=O)Nc2ccc(Br)cc2)[C@@H](c2ccc(/C=C/C(=O)Nc3ccccc3N)cc2)C1` (racemic), the CLhep predicted at 1 µM in data set [1] was 16 mL/min/kg; in data set [2], 3 mL/min/kg. Moreover, the Activity in data set [3] was found to be 40%.
`CCN1C[C@H](C(=O)Nc2ccc(Cl)cc2)[C@@H](c2ccc(/C=C/C(=O)Nc3ccccc3N)cc2)C1` (racemic): the CLhep predicted at 1 µM in data set [1] was 35 mL/min/kg; in data set [2], 12 mL/min/kg. The Activity in data set [3] was 170%.
In the case of `Nc1ccccc1NC(=O)/C=C/c1ccc([C@H]2CN(CC(F)(F)F)C[C@@H]2C(=O)Nc2ccc(Cl)cc2)cc1` (racemic), the CLhep predicted at 1 µM in data set [1] was 35 mL/min/kg; in data set [2], 15 mL/min/kg. Further, the Activity in data set [3] worked out at 100%.
As for `CN1C[C@H](C(=O)Nc2ccccc2F)[C@@H](c2ccc(/C=C/C(=O)Nc3ccccc3N)cc2)C1` (racemic), the values for the CLhep predicted at 1 µM in data set [1] and in data set [2] were 67 mL/min/kg and 10 mL/min/kg, respectively. Besides, in data set [3], the Activity worked out at 170%.
For the compound `CCN(CC)C(=O)N1C[C@H](C(=O)Nc2ccc(Cl)cc2)[C@@H](c2ccc(/C=C/C(=O)Nc3ccccc3N)cc2)C1` (racemic), the CLhep predicted at 1 µM in data set [1] is 83 mL/min/kg; in data set [2], 19 mL/min/kg. Also, the Activity in data set [3] came out at 90%.
With `CCNC(=O)N1C[C@H](C(=O)Nc2ccc(Cl)cc2)[C@@H](c2ccc(/C=C/C(=O)Nc3ccccc3N)cc2)C1` (racemic), the CLhep predicted at 1 µM in data set [1] was 25 mL/min/kg; in data set [2] it was 9 mL/min/kg. For the same compound, the Activity in data set [3] came out at 40%.
Regarding `CC(C)c1ccc(NC(=O)[C@H]2CN(C)C[C@@H]2c2ccc(/C=C/C(=O)Nc3ccccc3N)cc2)cc1` (racemic), the values for the CLhep predicted at 1 µM in data set [1] and in data set [2] were 54 mL/min/kg and 10 mL/min/kg, respectively. Also, the Activity in data set [3] came to 70%.
In the case of `CN1C[C@H](C(=O)Nc2ccc(F)c(Cl)c2)[C@@H](c2ccc(/C=C/C(=O)Nc3ccccc3N)cc2)C1` (racemic), the CLhep predicted at 1 µM was 34 mL/min/kg in data set [1] and 15 mL/min/kg in data set [2]. For the same compound, the Activity in data set [3] is 180%.
As to `CN1C[C@H](C(=O)Nc2cccc(Cl)c2)[C@@H](c2ccc(/C=C/C(=O)Nc3ccccc3N)cc2)C1` (racemic), the CLhep predicted at 1 µM in data set [1] was 58 mL/min/kg; in data set [2] it was 7 mL/min/kg. The Activity in data set [3] was 230%.
On the same counts, the results for `Cc1cccc(NC(=O)[C@H]2CN(C)C[C@@H]2c2ccc(/C=C/C(=O)Nc3ccccc3N)cc2)c1` (racemic) are 74 mL/min/kg, 14 mL/min/kg and 350%.
Take `Nc1ccccc1NC(=O)/C=C/c1ccc([C@H]2CN(CCF)C[C@@H]2C(=O)Nc2ccc(Cl)cc2)cc1` (racemic): the CLhep predicted at 1 µM in data set [1] was 51 mL/min/kg; in data set [2], 17 mL/min/kg. In data set [3], the Activity came out at 180%.
With `CN1C[C@H](C(=O)Nc2ccc(Cl)cc2)[C@@H](c2ccc(/C=C/C(=O)Nc3ccccc3N)nc2)C1` (racemic), the CLhep predicted at 1 µM in data set [1] was 38 mL/min/kg; in data set [2], 12 mL/min/kg. In data set [3], the Activity was > 300%.
As for `COc1cccc(NC(=O)[C@H]2CN(C)C[C@@H]2c2ccc(/C=C/C(=O)Nc3ccccc3N)cc2)c1` (racemic), the values for the CLhep predicted at 1 µM in data set [1] and in data set [2] were 65 mL/min/kg and 14 mL/min/kg, respectively. Also, the Activity in data set [3] is 170%.
As for `COCCN1C[C@H](C(=O)Nc2ccc(Cl)cc2)[C@@H](c2ccc(/C=C/C(=O)Nc3ccccc3N)cc2)C1` (racemic), the CLhep predicted at 1 µM in data set [1] is 72 mL/min/kg; in data set [2] it was 6 mL/min/kg. For the same compound, in data set [3], the Activity came out at 250%.
Taken in the same sequence, the figures for `CN1C[C@H](C(=O)Nc2ccc(C#N)cc2)[C@@H](c2ccc(/C=C/C(=O)Nc3ccccc3N)cc2)C1` (racemic) were 35 mL/min/kg, 1 mL/min/kg and 80%.
Taken in the same sequence, the figures for `CN1C[C@H](C(=O)N2CCCCC2)[C@@H](c2ccc(/C=C/C(=O)Nc3ccccc3N)cc2)C1` (racemic) were 42 mL/min/kg, 9 mL/min/kg and 10%.
For the compound `Cc1ccc(NC(=O)[C@H]2CN(C)C[C@@H]2c2ccc(/C=C/C(=O)Nc3ccccc3N)cc2)cc1` (racemic), the CLhep predicted at 1 µM is 62 mL/min/kg in data set [1] and 15 mL/min/kg in data set [2]. For the same compound, the Activity in data set [3] came to 260%.
For the compound `Cc1cc(NC(=O)[C@H]2CN(C)C[C@@H]2c2ccc(/C=C/C(=O)Nc3ccccc3N)cc2)ccc1F` (racemic), the CLhep predicted at 1 µM in data set [1] was 62 mL/min/kg; in data set [2] it was 15 mL/min/kg. Further, in data set [3], the Activity stood at 200%.
Turning to `CN1C[C@H](C(=O)NC2CCCC2)[C@@H](c2ccc(/C=C/C(=O)Nc3ccccc3N)cc2)C1` (racemic), the results for the CLhep predicted at 1 µM in data set [1] and in data set [2] were 61 mL/min/kg and 9 mL/min/kg, respectively. In data set [3], the Activity turned out to be 180%.
On the same counts, the results for `CN1C[C@H](C(=O)Nc2ccc(C3CC3)cc2)[C@@H](c2ccc(/C=C/C(=O)Nc3ccccc3N)cc2)C1` (racemic) are 60 mL/min/kg, 12 mL/min/kg and 60%.
On to `CN1C[C@H](C(=O)Nc2ccc(Cl)cn2)[C@@H](c2ccc(/C=C/C(=O)Nc3ccccc3N)cc2)C1` (racemic), for which the values for the CLhep predicted at 1 µM in data set [1] and in data set [2] were 31 mL/min/kg and 13 mL/min/kg, respectively. The Activity in data set [3] stood at 150%.
Taken in the same sequence, the figures for `Nc1ccccc1NC(=O)/C=C/c1ccc([C@H]2CN(CC(F)F)C[C@@H]2C(=O)Nc2ccc(Cl)cc2)cc1` (racemic) were 49 mL/min/kg, 16 mL/min/kg and 90%.
Take `CN1C[C@H](C(=O)NC2CC2)[C@@H](c2ccc(/C=C/C(=O)Nc3ccccc3N)cc2)C1` (racemic): the CLhep predicted at 1 µM in data set [1] was 7 mL/min/kg; in data set [2], 10 mL/min/kg. In addition, the Activity in data set [3] was determined as 80%.
Taken in the same sequence, the figures for `CN1C[C@H](C(=O)Nc2ccc(Cl)cc2F)[C@@H](c2ccc(/C=C/C(=O)Nc3ccccc3N)cc2)C1` (racemic) were 43 mL/min/kg, 11 mL/min/kg and 200%.
As for `Nc1ccccc1NC(=O)/C=C/c1ccc([C@H]2CN(C3COC3)C[C@@H]2C(=O)Nc2ccc(Cl)cc2)cc1` (racemic), the figures for the CLhep predicted at 1 µM in data set [1] and in data set [2] were 42 mL/min/kg and 13 mL/min/kg, respectively. For the same compound, in data set [3], the Activity came to 90%.
As for `Nc1ccccc1NC(=O)/C=C/c1ccc([C@H]2CN(c3ncccn3)C[C@@H]2C(=O)Nc2ccc(Cl)cc2)cc1` (racemic), the CLhep predicted at 1 µM in data set [1] was 44 mL/min/kg; in data set [2], 11 mL/min/kg. In addition, in data set [3], the Activity amounted to 120%.
In the case of `Cc1cc(NC(=O)[C@H]2CN(C)C[C@@H]2c2ccc(/C=C/C(=O)Nc3ccccc3N)cc2)ccc1Cl` (racemic), the CLhep predicted at 1 µM is 65 mL/min/kg in data set [1] and 15 mL/min/kg in data set [2]. Moreover, the Activity in data set [3] came to 210%.
For `CN1C[C@H](C(=O)Nc2ccc(Cl)cc2)[C@@H](c2ccc(/C=C/C(=O)Nc3ccccc3N)cc2)C1` (racemic), the Activity in data set [3] turned out to be 240%.
